Assay outcomes deposited in PubChem by Sanford-Burnham Center for Chemical Genomics.
Most compounds without a hit are left out; they make up all but 1.8% or so of the library.
C8 TRAIL sens – sensitizes caspase-8 expressing cells to TRAIL; hit rate 1% among 360,000; inhibition (viability loss, TRAIL sensitization), % at 10 µM; AID 624354; NB7+C8 cells + TRAIL, ATPlite viability luminescence;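 active = compounds causing at least 50% loss of cell viability in the single-dose screen, relative to plate controls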
FLuc act counter – affects firefly luciferase, flagging false hits in luciferase stimulation screens; P08659; ATPlite luciferase biochemical, luminescence, 10 min; 0 = ATP-free wells, 1 = DMSO control; activation factor at 10 µM; 200,000 tested, under 10 active;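 active = luciferase activation factor, scaled between plate controls, of at least 2 with compound at 10 µM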
Target sequence (P08659 whole entry, looked up): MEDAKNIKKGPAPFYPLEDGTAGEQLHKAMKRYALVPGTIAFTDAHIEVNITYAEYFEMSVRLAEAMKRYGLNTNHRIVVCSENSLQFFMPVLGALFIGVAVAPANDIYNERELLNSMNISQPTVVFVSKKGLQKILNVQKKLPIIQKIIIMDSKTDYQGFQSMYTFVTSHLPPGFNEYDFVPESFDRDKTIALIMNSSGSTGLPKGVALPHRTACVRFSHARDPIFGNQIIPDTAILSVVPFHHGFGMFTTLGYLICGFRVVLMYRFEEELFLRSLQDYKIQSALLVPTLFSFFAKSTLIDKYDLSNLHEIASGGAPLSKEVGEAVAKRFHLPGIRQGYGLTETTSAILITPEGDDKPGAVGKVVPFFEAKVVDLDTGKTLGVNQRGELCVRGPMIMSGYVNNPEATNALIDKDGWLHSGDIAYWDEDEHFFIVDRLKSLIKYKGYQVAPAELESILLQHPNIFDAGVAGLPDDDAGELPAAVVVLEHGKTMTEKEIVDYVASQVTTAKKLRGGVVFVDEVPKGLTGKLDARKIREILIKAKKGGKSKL
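Assay system – cell-free luciferase reagent · Medium – PBS-based ATP solution · Dosing – test compounds dosed from 2 mM stocks in 100% DMSO · Timing – 10 min, room temperature · Technique – light output (luminescence) · Measure – luminescence gain marking luciferase activators · Controls – No-ATP low control, compound-free enzyme-plus-ATP high control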
hiPSC survival – enhancers of human iPSC single-cell survival | hiPSC single-cell survival, ATPlite luminescence; 100% = ROCK inhibitor wells, 0% = DMSO | survival enhancement, % at 20 µM | hit rate 0.044% among 360,000; in the data active = survival enhancement above about 18%;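 note: cells exposed to compounds for 16 hours before the ATP read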
PPC-1+TRAIL kill – kills PPC-1 cancer cells in the presence of TRAIL. PPC-1 cells + TRAIL, ATPLite viability luminescence. cell killing (% activity), % at 4 µM or 5 µM. hit rate 0.41% among 220,000. AID 1443;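 active = cell killing above 50% in the first pass at 4 µM, then a duplicate retest at 5 µM averaging 50% or more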;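 note: plate controls were cells with TRAIL plus DMSO for no effect and medium-only wells lacking cells for full effect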
FLuc inhib CS – counter-screen for luciferase assay inhibitors: firefly luciferase inhibition. P08659. ATPLite firefly luciferase biochemical luminescence, 10 min. inhibition, % at 10 µM. hit rate 1.5% among 200,000. AID 1006;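 active = inhibition above about 50% when tested at 10 µM, limit read from the data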
MIN6 prolif – MIN6 beta-cell proliferation induction; proliferation, % at 10 µM; MIN6 cells proliferation, ATPlite luminescence, 48 h; cells starved in 0.2% serum; 100% = growth in 10% serum; hit rate 0.29% among 330,000; AID 2380;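 active = compounds whose signal lies at least 3.5 SD above the mean of all wells on their plate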;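 note: 0% = DMSO-treated cells in low-serum medium and 100% = 10% serum control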
* hit, by the source's call; / = no result given.

SMILES	C8 TRAIL sens	FLuc act counter	hiPSC survival	PPC-1+TRAIL kill	FLuc inhib CS	MIN6 prolif
Cc1ccc2nc(-c3ccc(SCC(=O)Nc4ccc5c(c4)OCCO5)nc3)[nH]c2c1	46	0.4	-2	46	62*	-3
CSc1ccc(CNc2ccccc2)cc1	/	1	/	10	-4	-3
Cc1cc(=O)[nH]c(N/N=C/c2c(C)nn(-c3ccccc3)c2Cl)n1	15	/	0	20	/	2
O=C(N/N=C1\C/C(=N\NC(=O)c2ccncc2)c2ccccc21)c1ccncc1	48	0.3	0	-12	69*	-5
c1ccc2[nH]c(NCc3ccc4c(c3)OCO4)nc2c1	14	0.2	-2	49	82*	-3
CCNS(=O)(=O)c1ccc(CCC(=O)NCc2ccc3c(c2)OCO3)cc1	-3	/	0	/	/	-2
CCCCC[C@@H](C)N1C[C@H](COCc2ccccc2)Oc2cc(N3CC[C@H](N(C)C)C3)ccc2S1(=O)=O	69*	/	0	/	/	/
CCC(=O)Nc1ccc(NC(=O)c2ccco2)cc1	57*	0.6	-2	29	38	-4
CC1CCN(C(=O)c2[nH]cnc2C(=O)NCc2ccc(CNC(=O)OC(C)(C)C)cc2)CC1	-2	/	1	/	/	-4
COc1ccc(C(C(=O)NC2CCCC2)N(C(=O)c2snc(-c3ccc(F)cc3)c2N)c2ccc(F)cc2)cc1 (centres undefined)	51*	1.1	-3	7	-6	-6
O=C(OCC(=O)c1ccc[nH]1)c1ccc2ccccc2n1	-4	0.9	1	4	13	-4
COc1ccc(CC2=C(O)c3ccccc3C(=O)C2=O)cc1	-3	/	-1	/	/	-2
N/C(=N\OC(=O)c1ccccc1)c1cccnc1	2	0.1	1	5	92*	-5
COc1ccc(-c2nc(C)c(C(C)=O)n2O)cc1	13	0.8	-2	36	17	-3
O=C(Nc1ccccc1C(=O)N/N=C/c1ccco1)c1ccc(Cl)cc1	47	0.1	-2	9	85*	-2
Cc1ccc(S(=O)(=O)c2c(N)n(CCCN(C)C)c3nc4ccccc4nc23)cc1	7	/	0	4	/	-3
COc1ccc(S(=O)(=O)N2CCOCC2)cc1NC(=O)CSc1ccc(F)cc1	-4	/	2	/	/	1
COc1ccc(/C=C2\SC(=Nc3ccccc3)NC2=O)cc1	/	/	/	/	/	-3
O=c1[nH]c(N/N=C/c2ccccc2)nc2ccccc12	37	0.3	-2	10	67*	-4
C#CCN(C[C@@H]1[C@@H](OC(=O)NCc2ccco2)[C@@H](OC(=O)NCc2ccco2)Cn2c(=O)ccc(=O)n21)S(=O)(=O)c1ccc(C)cc1	15	/	-2	/	/	/
C#CCN(C[C@@H]1[C@@H](OC(=O)NCCCCCC)[C@@H](OC(=O)NCCCCCC)Cn2c(=O)ccc(=O)n21)S(=O)(=O)c1ccc(C)cc1	89*	/	5	/	/	/
O=c1cc(-c2ccccc2Cl)oc2c(NS(=O)(=O)c3ccccc3OC(F)(F)F)ccc(O)c12	/	/	/	1	/	-8
COc1cccc(N2CCN(c3ncnc4c3cnn4-c3ccc(C)cc3C)CC2)c1	93*	1	-1	21	-4	-6
CC(=O)c1cc(C)c(OC(=O)c2ccccc2)c(C)c1	6	/	0	/	/	/
CC(C)(C)c1ccc(-c2conc2N)cc1	25	0.4	-4	16	61*	-3
SMILES	C8 TRAIL sens	FLuc act counter	hiPSC survival	PPC-1+TRAIL kill	FLuc inhib CS	MIN6 prolif
Cc1ccc(C(=O)Nc2nc3ccc(S(C)(=O)=O)cc3s2)s1	42	0.3	-4	48	65*	-5
CC(C=NNC(=O)C(=O)NN=CC(C)=Cc1ccccc1)=Cc1ccccc1	15	/	-3	/	/	/
O=C(NC1CCS(=O)(=O)C1)c1ccc2c(c1)OCO2 (centres undefined)	6	/	0	/	/	0
Cc1cc(C)n(-c2nnc(NC34CC5CC(CC(C5)C3)C4)nn2)n1	34	0.3	-1	6	66*	0
O=C(COc1ccc(Cl)cc1Cl)Nc1ccccn1	94*	0	-2	23	97*	-6
CCN1C(=O)[C@@H]2[C@@H](c3ccc(-c4ccc(C(C)=O)cc4)cc3)N3CCCC[C@@]3(C(=O)OC)[C@@H]2C1=O	7	/	-2	/	/	-8
CCCC(=O)N1CCN(c2ccc(NC(=O)c3cc4ccccc4o3)cc2Cl)CC1	54*	1	0	30	-3	-4
CC(C)c1ccc(C(=O)NC2=NCCS2)cc1	70*	0.2	-2	46	84*	0
Cc1nnsc1C(=O)N/N=C/c1ccc2ccccc2c1O	17	1.1	-1	60*	-5	0
